The results in this text go back to ChEMBL document CHEMBL4038346, “Effect of Nitrogen Atom Substitution in A3 Adenosine Receptor Binding: N-(4,6-Diarylpyridin-2-yl)acetamides as Potent and Selective Antagonists” (J Med Chem, 2017).

Active and inactive are the calls of the source. No cut-off for these calls is given here.

In experiment [1] the target is T1, Adenosine receptor A2a (Homo sapiens, UniProt P29274). The experiment in a line: Displacement of [3H]ZM241385 from human adenosine A2A receptor expressed in human HeLa cell membranes at 1 uM after 30 mins relative to control. For orientation: Loss of bound radioactivity is the signal in a displacement assay; it reports binding, not function.
T1 sequence (P29274 whole entry): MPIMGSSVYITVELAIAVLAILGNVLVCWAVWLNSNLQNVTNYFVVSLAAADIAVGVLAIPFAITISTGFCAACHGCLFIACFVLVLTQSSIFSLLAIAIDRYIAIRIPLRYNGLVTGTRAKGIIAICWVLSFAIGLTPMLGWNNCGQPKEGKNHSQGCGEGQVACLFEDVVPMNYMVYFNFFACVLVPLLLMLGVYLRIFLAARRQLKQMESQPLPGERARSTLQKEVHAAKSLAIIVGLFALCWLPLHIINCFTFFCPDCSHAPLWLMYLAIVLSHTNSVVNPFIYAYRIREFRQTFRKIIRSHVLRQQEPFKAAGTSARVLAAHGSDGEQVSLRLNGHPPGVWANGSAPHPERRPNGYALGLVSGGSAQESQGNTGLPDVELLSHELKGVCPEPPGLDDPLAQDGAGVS
For experiment [2], the target named is Adenosine receptors; A1 & A3 (Homo sapiens) (UniProt P30542+P0DMS8). Nature of the experiment: Selectivity ratio of Ki for human adenosine A1 receptor expressed in CHO cell membranes to Ki for human adenosine A3 receptor expressed in human HeLa cell membranes. It is filed as cell-based.
The target in another experiment is T2, Adenosine receptor A1 (Homo sapiens, UniProt P30542).
T2 sequence (P30542 whole entry): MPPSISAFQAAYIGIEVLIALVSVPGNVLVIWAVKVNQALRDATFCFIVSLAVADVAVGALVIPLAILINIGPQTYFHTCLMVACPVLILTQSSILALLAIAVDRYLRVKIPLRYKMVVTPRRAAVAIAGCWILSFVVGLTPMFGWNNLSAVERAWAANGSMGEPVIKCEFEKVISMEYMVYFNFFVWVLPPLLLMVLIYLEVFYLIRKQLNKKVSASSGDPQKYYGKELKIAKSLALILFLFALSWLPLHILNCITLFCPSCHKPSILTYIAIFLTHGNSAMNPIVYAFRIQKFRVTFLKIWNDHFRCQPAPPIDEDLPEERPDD
The experiment in a line: Displacement of [3H]DPCPX from human adenosine A1 receptor expressed in CHO cell membranes after 60 mins.

The target in another experiment is T3, Adenosine receptor A3 (Homo sapiens, UniProt P0DMS8).
T3 sequence (P0DMS8 whole entry): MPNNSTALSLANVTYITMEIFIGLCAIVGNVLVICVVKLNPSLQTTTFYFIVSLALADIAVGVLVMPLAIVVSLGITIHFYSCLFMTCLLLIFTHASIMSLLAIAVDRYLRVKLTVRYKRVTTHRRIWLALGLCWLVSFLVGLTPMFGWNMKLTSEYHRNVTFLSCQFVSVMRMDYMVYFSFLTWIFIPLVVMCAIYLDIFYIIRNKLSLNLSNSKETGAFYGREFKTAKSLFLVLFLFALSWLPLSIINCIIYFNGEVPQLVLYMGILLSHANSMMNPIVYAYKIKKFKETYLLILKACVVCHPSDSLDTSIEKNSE
The experiment in a line: (§1) Displacement of [3H]NECA from human adenosine A3 receptor expressed in human HeLa cell membranes after 180 mins.

Experiment [3] concerns the target T4, Adenosine receptor A2b (Homo sapiens) (UniProt P29275).
T4 sequence (whole entry): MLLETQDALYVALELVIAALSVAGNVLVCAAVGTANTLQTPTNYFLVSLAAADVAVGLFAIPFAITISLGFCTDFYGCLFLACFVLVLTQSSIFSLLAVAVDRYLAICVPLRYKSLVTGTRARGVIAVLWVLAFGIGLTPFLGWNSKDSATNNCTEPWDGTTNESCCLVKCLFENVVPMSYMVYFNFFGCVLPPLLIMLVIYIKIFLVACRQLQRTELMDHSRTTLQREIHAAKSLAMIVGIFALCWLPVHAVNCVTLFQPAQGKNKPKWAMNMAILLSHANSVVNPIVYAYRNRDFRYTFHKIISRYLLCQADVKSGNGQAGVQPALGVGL
The experiment in a line: Displacement of [3H]DPCPX from human adenosine A2B receptor expressed in HEK293 cell membranes at 1 uM after 30 mins relative to control.

The target in experiment [4] is T5, Adenosine receptor A3 (Homo sapiens) (UniProt P0DMS8).
T5 sequence (whole entry): T3 sequence (P0DMS8 whole entry)
Nature of the experiment: Antagonist activity at human adenosine A3 receptor expressed in CHO cells assessed as decrease in NECA-induced inhibition of forskolin-stimulated cAMP formation preincubated for 15 mins followed by NECA addition for 10 mins and subsequent forskolin challenge for 5 mins by enzyme immunoassay. It is filed as functional, cell-based. Summed up: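 CHO-A3 cells seeded at 20 000/well in DMEM-F12 with 10% FCS and 1% L-glutamine, grown 24 h at 37 °C, 5% CO2. Washed, then preincubated 15 min at 37 °C in DMEM-F12/25 mM HEPES pH 7.4 with 30 μM rolipram plus antagonist.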

Another experiment deals with T6, Adenosine receptor A2b (Homo sapiens, UniProt P29275).
T6 sequence (P29275 whole entry): T4 sequence (whole entry)
The experiment in a line: Displacement of [3H]DPCPX from human adenosine A2B receptor expressed in HEK293 cell membranes after 30 mins.

Experiment [5] addresses T1, Adenosine receptor A2a. Nature of the experiment: Displacement of [3H]ZM241385 from human adenosine A2A receptor expressed in human HeLa cell membranes after 30 mins.
The target of experiment [6] is T7, Adenosine receptor A1 (Homo sapiens) (UniProt P30542).
T7 sequence (whole entry): T2 sequence (P30542 whole entry)
The experiment in a line: Displacement of [3H]DPCPX from human adenosine A1 receptor expressed in CHO cell membranes at 1 uM after 60 mins relative to control.

The target of experiment [7] is T5, Adenosine receptor A3 (Homo sapiens). The description is as §1.

What is called inhibition is the share of the control response that was lost under treatment. By Ki is commonly meant a dissociation constant, usually derived from enzyme kinetics or from competition with a known ligand. Low values mean tighter binding, high ones weaker binding. As usually defined, the Kb is the equilibrium dissociation constant of an antagonist, usually derived from a functional assay.

With `CC(=O)Nc1cc(-c2ccc(OC(F)(F)F)cc2)cc(-c2ccc(OC(F)(F)F)cc2)n1`, the inhibition on Adenosine receptor A2a [1] came to 1%.
Still for that read-out and setting: to `COc1ccc(-c2cc(NC(C)=O)nc(-c3ccc(OC)c(OC)c3)c2)cc1OC` belongs 1%.
On to `CC(=O)Nc1cc(-c2ccc3c(c2)OCO3)cc(-c2ccc3c(c2)OCO3)n1`, for which the inhibition worked out at 9% at Adenosine receptor A2a [1] and 27% in [3]. The Ratio Ki in experiment [2] was 30. Moreover, the figures for the Ki on Adenosine receptor A1 and at Adenosine receptor A3 were 91.1 nM and 2.8 nM, respectively. In addition, the antagonist dissociation constant (Kb) in experiment [4] came out at 1.9 nM.
`COc1cccc(-c2cc(NC(C)=O)nc(-c3cccc(OC)c3)c2)c1` gave an inhibition on Adenosine receptor A2a [1] of 21%. Further, the Ki on Adenosine receptor A1 was 239 nM.
Regarding `COc1ccc(-c2cc(NC(C)=O)nc(-c3ccc(OC)cc3)c2)cc1`, the inhibition on Adenosine receptor A2a [1] stood at 15%.
Same read-out and setting: the same measure for `COc1ccc(-c2cc(NC(C)=O)nc(-c3ccc(OC)cc3OC)c2)c(OC)c1`: 2%; for `CC(=O)Nc1cc(-c2ccc(C)cc2)cc(-c2ccc(C)cc2)n1`: 1%.
`CC(=O)Nc1cc(-c2ccccc2)cc(-c2ccccc2)n1` showed an inhibition at Adenosine receptor A2a [1] of 49%. For the same molecule, the Ki amounted to 21.1 nM at Adenosine receptor A1, 51.2 nM on Adenosine receptor A2b and 98.5 nM on Adenosine receptor A3.
As to `CC(=O)Nc1cc(-c2ccc(C(C)=O)cc2)cc(-c2ccc(C(C)=O)cc2)n1`, on Adenosine receptor A2a [1], the inhibition was found to be 4%.
For the molecule `COc1cccc(-c2cc(NC(C)=O)nc(-c3cccc(OC)c3OC)c2)c1OC`, the affinity on Adenosine receptor A2a [5], expressed as Ki, was 353 nM.
With `COc1cc(-c2cc(NC(C)=O)nc(-c3cc(OC)c(OC)c(OC)c3)c2)cc(OC)c1OC`, the inhibition worked out at 15% on Adenosine receptor A2a [1], 8% in [6] and 4% in experiment [3]. The molecule also had a Ki on Adenosine receptor A3 of 116 nM.
For `CC(=O)Nc1cc(-c2ccc(C(C)=O)cc2)nc(-c2ccc(C(C)=O)cc2)n1`, the inhibition entry in [7] is “Active”.
With `COc1ccc(OC)c(-c2cc(NC(C)=O)nc(-c3cc(OC)ccc3OC)c2)c1`, the inhibition is 3% on Adenosine receptor A2a [1], 3% in [6] and 1% in experiment [3]. In addition, the Ki on Adenosine receptor A3 was 35.2 nM.
With `CSc1ccc(-c2cc(NC(C)=O)nc(-c3ccc(SC)cc3)c2)cc1`, at Adenosine receptor A2a [1], the inhibition was 2%.
Regarding `COc1ccccc1-c1cc(NC(C)=O)nc(-c2ccccc2OC)c1`, the figures for the inhibition (on Adenosine receptor A2a [1]; in [6]; in experiment [3]) were 1%, 8% and 19%, respectively. This molecule had a Ki on Adenosine receptor A3 of 781 nM.
Take `COc1cc(OC)cc(-c2cc(NC(C)=O)nc(-c3cc(OC)cc(OC)c3)c2)c1`: the inhibition on Adenosine receptor A2a [1] stood at 2%.
Consider `COc1ccccc1-c1cc(NC(C)=O)nc(-c2ccccc2OC)n1`, for which the inhibition entry in [7] is “Active”.
Consider `COc1cccc(OC)c1-c1cc(NC(C)=O)nc(-c2c(OC)cccc2OC)c1`, for which, on Adenosine receptor A2a [1], the inhibition was determined as 1%.
